What was measured:
Type in all cases: functional
Trichomonas vaginalis [1] = assay: In vitro cytostatic activity against Trichomonas vaginalis at a dose of 1 ug/ml after 24 hours
Procedure, shortened: (§1)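 T. vaginalis JH31A cultured in modified Diamond medium plus equine serum, 37 °C, 5% CO2. Compounds added at 100, 10 and 1 µg/ml 6 h post-seeding (0 h). Neubauer-chamber counts of viable parasites at 24 and 48 h. Cytostatic activity is the percentage growth inhibition relative to untreated controls.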

Trichomonas vaginalis [2] = assay: In vitro cytostatic activity against Trichomonas vaginalis at a dose of 10 ug/ml after 24 hours; procedure, shortened: as §1
Trichomonas vaginalis [3] = assay: In vitro cytocidal activity against Trichomonas vaginalis at a dose of 10 ug/ml after 48 hours
Procedure, shortened: (§2)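 T. vaginalis strain JH31A grown in modified Diamond medium with equine serum at 37 °C, 5% CO2. Test agents added 6 h after seeding (0 h). Viable protozoa counted by Neubauer chamber after 24 and 48 h incubation at 37 °C. Cytocidal activity is the percentage reduction in viable organisms relative to untreated controls, from microscopic counts.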

Trichomonas vaginalis [4] = assay: In vitro cytocidal activity against Trichomonas vaginalis at a dose of 100 ug/ml after 48 hours; procedure, shortened: as §2
Trichomonas vaginalis [5] = assay: In vitro cytocidal activity against Trichomonas vaginalis at a dose of 100 ug/ml after 24 hours; procedure, shortened: as §2
Trichomonas vaginalis [6] = assay: In vitro cytostatic activity against Trichomonas vaginalis at a dose of 1 ug/ml after 48 hours; procedure, shortened: as §1
Trichomonas vaginalis [7] = assay: In vitro cytostatic activity against Trichomonas vaginalis at a dose of 10 ug/ml after 48 hours; procedure, shortened: as §1
Trichomonas vaginalis [8] = assay: In vitro cytostatic activity against Trichomonas vaginalis at a dose of 100 ug/ml after 48 hours; procedure, shortened: as §1
Trichomonas vaginalis [9] = assay: In vitro cytostatic activity against Trichomonas vaginalis at a dose of 100 ug/ml after 24 hours; procedure, shortened: as §1
Trichomonas vaginalis [10] = assay: In vitro cytocidal activity against Trichomonas vaginalis at a dose of 0.5 mg/ml after 24 hours; procedure, shortened: as §2
Trichomonas vaginalis [11] = assay: In vitro cytocidal activity against Trichomonas vaginalis at a dose of 1 mg/mL after 24 hours; procedure, shortened: as §2
Trichomonas vaginalis [12] = assay: In vitro cytocidal activity against Trichomonas vaginalis at a dose of 0.5 mg/ml after 48 hours; procedure, shortened: as §2
Trichomonas vaginalis [13] = assay: In vitro cytocidal activity against Trichomonas vaginalis at a dose of 2 mg/ml after 24 hours; procedure, shortened: as §2
Trichomonas vaginalis [14] = assay: In vitro cytocidal activity against Trichomonas vaginalis at a dose of 2 mg/ml after 48 hours; procedure, shortened: as §2
Trichomonas vaginalis [15] = assay: In vitro cytocidal activity against Trichomonas vaginalis at a dose of 1 mg/mL after 48 hours; procedure, shortened: as §2

| Structure (SMILES) | Cytostatic activity (Trichomonas vaginalis [1]) | Cytostatic activity (Trichomonas vaginalis [2]) | Cytocidal activity (Trichomonas vaginalis [3]) | Cytocidal activity (Trichomonas vaginalis [4]) | Cytocidal activity (Trichomonas vaginalis [5]) | Cytostatic activity (Trichomonas vaginalis [6]) | Cytostatic activity (Trichomonas vaginalis [7]) | Cytostatic activity (Trichomonas vaginalis [8]) | Cytostatic activity (Trichomonas vaginalis [9]) | Cytocidal activity (Trichomonas vaginalis [10]) | Cytocidal activity (Trichomonas vaginalis [11]) | Cytocidal activity (Trichomonas vaginalis [12]) | Cytocidal activity (Trichomonas vaginalis [13]) | Cytocidal activity (Trichomonas vaginalis [14]) | Cytocidal activity (Trichomonas vaginalis [15]) |
| --- | --- | --- | --- | --- | --- | --- | --- | --- | --- | --- | --- | --- | --- | --- | --- |
| CN1CC(=O)N(C)c2cc([N+](=O)[O-])ccc21 | 0% | 71.11% | 92.03% | 100% | 100% | 0% | – | – | – | – | – | – | – | – | – |
| CN1CC(=O)Nc2cc([N+](=O)[O-])ccc21 | 0% | 59.05% | – | 100% | 100% | 8.32% | 13.97% | – | – | – | – | – | – | – | – |
| O=C1Nc2cc([N+](=O)[O-])ccc2N2CCCCC12 (centres undefined) | 0% | 57.45% | – | 100% | 98.43% | 0% | 75.15% | – | – | – | – | – | – | – | – |
| O=C1Nc2cc([N+](=O)[O-])ccc2N2Cc3ccccc3CC12 (centres undefined) | 0% | 51.82% | – | – | – | 0% | 37.15% | 81.25% | 85.53% | – | – | – | – | – | – |
| CN1C(=O)C[N+](C)(C)c2ccc([N+](=O)[O-])cc21.[Cl-] | 0.17% | 72.85% | – | 100% | 100% | 0.78% | 1.13% | – | – | – | – | – | – | – | – |
| O=C1CN(CCCCCCCl)c2ccc([N+](=O)[O-])cc2N1 | 8.76% | 79.28% | – | 99.83% | 99.15% | 0% | 30.56% | – | – | – | – | – | – | – | – |
| O=C1Nc2cc([N+](=O)[O-])ccc2N2CCCC12 (centres undefined) | 11.09% | 33.48% | – | 100% | 59.99% | 17.32% | 54.22% | – | – | – | – | – | – | – | – |
| CN1C(=O)CN(CCCCCCl)c2ccc([N+](=O)[O-])cc21 | 0% | 72.68% | 93.94% | 100% | 100% | 69.96% | – | – | – | – | – | – | – | – | – |
| Cc1ncc([N+](=O)[O-])n1CCO [METRONIDAZOLE] | – | – | – | – | – | – | – | – | – | 98.19% | 99.18% | 98.79% | 99.63% | 100% | 99.72% |

Reference: ChEMBL document CHEMBL1139586, “A linear discrimination analysis based virtual screening of trichomonacidal lead-like compounds: outcomes of in silico studies supported by experimental results” (2005)
